Laboratory results taken from ChEMBL document CHEMBL1154067, “Antiviral and cytotoxic activities of aminoarylazo compounds and aryltriazene derivatives” (Bioorg Med Chem, 2009).
Calls of active or inactive are those of the source.

What was measured:
MT4 = experiment: Cytotoxicity against human MT4 cells after 96 hrs by MTT assay; assay type: cell-based; conditions: mt4, 96 h
Method in brief: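 Exponentially growing mock-infected MT-4 seeded at 1 × 10^5 cells/mL in RPMI-1640 with 10% FCS, penicillin and streptomycin. Incubated with or without serial compound dilutions at 37 °C, 5% CO2. Viability by MTT after 96 h. CC50 = concentration reducing viability 50%.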

Yellow fever virus = experiment: Antiviral activity against Yellow fever virus infected in BHK-21 cells assessed as inhibition of virus-induced cytopathicity after 3 to 4 days by MTT assay; assay type: functional, organism-based
[1] = tested on: Bovine viral diarrhea virus 1; experiment: Antiviral activity against Bovine viral diarrhea virus infected in MDBK cells assessed as inhibition of virus-induced cytopathicity after 3 to 4 days by MTT assay; assay type: functional, organism-based; conditions: Bovine viral diarrhea virus isolates and strains
[2] = tested on: Respiratory syncytial virus; experiment: Antiviral activity against Respiratory syncytial virus A2 infected in Vero-76 cells after 5 days by plaque reduction assay; assay type: functional, organism-based; conditions: human respiratory syncytial virus, A2, Vero 76, 120 h
[3] = Cytotoxicity against hamster BHK21 cells assessed as reduction in cell viability after 48 to 96 hrs by MTT assay; assay type: cell-based, Mesocricetus auratus, BHK-21; conditions: bhk-21
Method in brief: (§1)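 Mock-infected cells in maintenance medium, MDBK at 6 × 10^5 and BHK at 1 × 10^6 cells/mL initial density, with or without serial compound dilutions. Run in parallel with antiviral assays. Viability by MTT after 48–96 h at 37 °C, 5% CO2. CC50 = concentration reducing viability 50%.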

[4] = tested on: Vesicular stomatitis virus; experiment: Antiviral activity against Vesicular stomatitis virus after 2 days by plaque reduction assay; assay type: functional, organism-based
Vaccinia virus = experiment: Antiviral activity against Vaccinia virus after 3 days by plaque reduction assay; assay type: functional, organism-based; conditions: Orthopoxvirus vaccinia
Poliovirus 1 = experiment: Antiviral activity against Human poliovirus 1 strain Sabin after 2 days by plaque reduction assay; assay type: functional; conditions: for EC50: Enterovirus C, 48 h
[5] = tested on: Human immunodeficiency virus 1; experiment: Antiviral activity against HIV1 infected in human MT4 cells assessed as inhibition of virus-induced cytopathicity after 4 days by MTT assay; assay type: functional, organism-based
[6] = Cytotoxicity against MDBK cells after 48 to 96 hrs by MTT assay; assay type: cell-based, Bos taurus; conditions: cattle, mdbk; method in brief: as §1
Vero = experiment: Cytotoxicity against african green monkey Vero 76 cells by crystal violet staining; assay type: cell-based; conditions: chlorocebus sabaeus, vero
Method in brief: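 Mock-infected Vero 76 seeded at 4 × 10^5 cells/mL, run in parallel with plaque assays, with or without serial compound dilutions. Cell number of monolayers determined by crystal violet staining. CC50 = concentration reducing viable cell number 50%.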

[7] = tested on: Mammalian orthoreovirus 1; experiment: Antiviral activity against Reovirus-1 infected in BHK-21 cells assessed as inhibition of virus-induced cytopathicity after 3 to 4 days by MTT assay; assay type: functional, organism-based; conditions: Mammalian orthoreovirus 1, BHK-21
Method in brief: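 BHK-21 cells seeded at 5 × 10^4 cells/well, grown overnight to confluent monolayers at 37 °C in 5% CO2, then infected at m.o.i. 0.01 in serum-free medium. One hour later, MEM Earle's with 1% final inactivated FCS added, with or without serial compound dilutions. Viability read by MTT after 3–4 days at 37 °C. EC50 is the concentration giving 50% protection from cytopathogenicity.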

Human alphaherpesvirus 1 = experiment: Antiviral activity against HSV1 infected in Vero-76 cells after 3 days by plaque reduction assay; assay type: functional, organism-based; conditions: Human alphaherpesvirus 1, Vero 76, 72 h
Coxsackievirus B2 = experiment: Antiviral activity against Coxsackie virus type B2 virus infected in african green monkey Vero-76 cells after 3 days by plaque reduction assay; assay type: functional, organism-based; conditions: Enterovirus B, Vero 76, 72 h
Method in brief: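 Vero 76 cells seeded at 2 × 10^5 cells/well, grown overnight to confluence at 37 °C in 5% CO2, then infected at 50–100 PFU/well. Unadsorbed virus removed. Overlay of DMEM with 1% inactivated FCS and 0.75% methylcellulose, with or without serial compound dilutions. After 3 days at 37 °C, fixed and stained with crystal violet in PBS/50% ethanol; plaques counted. EC50 is the concentration reducing plaque number by 50%.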

Compound | CC50 (MT4) | EC50 (Yellow fever virus) | EC50 [1] | EC50 [2] | CC50 [3] | Activity [4] | Activity (Vaccinia virus) | EC50 (Poliovirus 1) | inhibition [5] | CC50 [6] | CC50 (Vero) | EC50 [7] | EC50 (Human alphaherpesvirus 1) | EC50 (Coxsackievirus B2) | Activity (Poliovirus 1)
Fc1ccc(F)c(/N=N/Nc2ccccc2)c1 | 100 µM | > 100 µM | > 100 µM | 10 µM | > 100 µM | inactive | inactive | > 80 µM | inactive | > 100 µM | 80 µM | > 100 µM | 55 µM | 12 µM | 
Fc1ccc(F)c(/N=N/Nc2cccc(C(F)(F)F)c2)c1 | > 100 µM | 80 µM | > 100 µM | 10 µM | > 100 µM | inactive | inactive | > 80 µM | inactive | > 100 µM | 80 µM | > 100 µM | > 80 µM | > 80 µM | 
CN(Cc1ccccc1)/N=N/c1ccccc1 | ≥ 100 µM | > 100 µM | > 100 µM | > 100 µM | > 100 µM | inactive | inactive | > 100 µM | inactive | > 100 µM | ≥ 100 µM | > 100 µM | > 100 µM | > 100 µM | 
O=[N+]([O-])c1cccc(/N=N/Nc2ccccc2)c1 | 40 µM | > 38 µM | 19 µM | > 33 µM | 38 µM | inactive | inactive | > 33 µM | inactive | 94 µM | 33 µM | > 38 µM | > 33 µM | > 33 µM | 
CN(C)CCCNc1ccc(/N=N/c2c(F)cccc2F)cc1 | 35 µM | 10 µM | ≥ 20 µM | > 65 µM | 43 µM | inactive | inactive |  | inactive | 20 µM | 65 µM | 12 µM | > 65 µM | > 65 µM | inactive
Fc1ccc(F)c(/N=N/Nc2cc(F)ccc2F)c1 | ≥ 100 µM | > 100 µM | > 100 µM | 8 µM | > 100 µM | inactive | inactive | > 100 µM | inactive | > 100 µM | ≥ 100 µM | > 100 µM | > 100 µM | 50 µM | 
CN(C)CCCN(/N=N/c1cccc([N+](=O)[O-])c1)c1ccccc1 | 14 µM | 24 µM | > 37 µM | > 40 µM | 54 µM | inactive | inactive | > 40 µM | inactive | 37 µM | 40 µM | > 54 µM | 30 µM | > 40 µM | 
c1ccc(/N=N/c2ccc(NC[C@@H]3CCCN4CCCC[C@H]34)c3c2CCCC3)cc1 | 100 µM | ≥ 100 µM | 30 µM | > 80 µM | > 100 µM | inactive | inactive |  | inactive | > 100 µM | 80 µM | > 100 µM | > 80 µM | > 80 µM | inactive
CN(C)CCCN(/N=N/c1ccccc1)c1ccccc1 | 33 µM | > 50 µM | ≥ 95 µM | > 35 µM | 50 µM | inactive | inactive | > 35 µM | inactive | 95 µM | 35 µM | > 50 µM | 12 µM | 6 µM | 
Cc1ccc(/N=N/N(C)c2ccccc2)cc1 | 45 µM | > 100 µM | > 100 µM | > 58 µM | > 100 µM | inactive | inactive | > 58 µM | inactive | > 100 µM | 58 µM | > 100 µM | > 58 µM | > 58 µM | 
Cc1ccc(/N=N/c2ccc(NCCCN(C)C)cc2)cc1 | 17 µM | > 100 µM | > 100 µM | > 50 µM | > 100 µM | inactive | inactive |  | inactive | > 100 µM | 50 µM | > 100 µM | > 50 µM | > 50 µM | inactive
CN(C)CCCNc1ccc(/N=N/c2cc(F)ccc2F)cc1 | 16 µM | 12 µM | 9 µM | > 30 µM | 33 µM | inactive | inactive |  | inactive | 59 µM | 30 µM | > 33 µM | 12 µM | > 30 µM | inactive
CN(C)CCCNc1ccc(/N=N/c2ccccc2)cc1 | 17 µM | ≥ 31 µM | 1.6 µM | 25 µM | 31 µM | inactive | inactive |  | inactive | 58 µM | 30 µM | > 31 µM | > 30 µM | > 30 µM | inactive
CN(/N=N/c1cccc([N+](=O)[O-])c1)c1ccccc1 | > 100 µM | > 100 µM | > 82 µM | 15 µM | > 100 µM | inactive | inactive | 29 µM | inactive | 82 µM | > 100 µM | 33 µM | > 100 µM | > 100 µM | 
Cc1ccc(/N=N/N(CCCN(C)C)c2ccccc2)cc1 | 18 µM | > 100 µM | > 100 µM | > 100 µM | > 100 µM | inactive | inactive | > 100 µM | inactive | > 100 µM | 100 µM | > 100 µM | > 100 µM | > 100 µM | 
c1ccc(CN/N=N/c2ccccc2)cc1 | 42 µM | > 100 µM | > 100 µM | > 100 µM | > 100 µM | inactive | inactive | > 100 µM | inactive | > 100 µM | 100 µM | > 100 µM | > 100 µM | > 100 µM | 
CN(/N=N/c1ccccc1)c1ccccc1 | 55 µM | > 100 µM | > 100 µM | 20 µM | > 100 µM | inactive | inactive | > 50 µM | inactive | > 100 µM | 50 µM | > 100 µM | > 50 µM | > 50 µM | 
